The subject of assay [1] is PC-3. Put plainly: Antiproliferative activity against human PC3 cells expressing PCDNA after 72 hrs by MTT assay. In kind it is functional, cell-based. Particulars: PC-3, 72 h. Summed up:
(§1)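 Cells (PC3 and its PCDNA- and SKP2-transfected lines, DU145) grown in RPMI 1640 with 10% FBS; G418 added for transfected lines. Exponential cells seeded 1 × 10⁴/well, 24 h at 37 °C, then fresh medium with compounds at several concentrations for 72 h. MTT 1–3 h at 37 °C, dissolved in 4% HCl/96% isopropanol, absorbance 570 nm. Triplicate per concentration; IC50 from dose–response curves.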
(Tetrazolium assays rely on reduction of a dye to a coloured formazan, in cell work by metabolically active cells.)

The test system of assay [2] is PC-3. Kind of assay: Antiproliferative activity against human PC3 cells expressing SKP2 after 72 hrs by MTT assay. It is filed as functional, cell-based. Particulars: PC-3, 72 h. Summed up: as §1
Assay [3] has as its target T1, Prostaglandin G/H synthase 1 (Ovis aries) (UniProt P05979).
T1 sequence (whole entry): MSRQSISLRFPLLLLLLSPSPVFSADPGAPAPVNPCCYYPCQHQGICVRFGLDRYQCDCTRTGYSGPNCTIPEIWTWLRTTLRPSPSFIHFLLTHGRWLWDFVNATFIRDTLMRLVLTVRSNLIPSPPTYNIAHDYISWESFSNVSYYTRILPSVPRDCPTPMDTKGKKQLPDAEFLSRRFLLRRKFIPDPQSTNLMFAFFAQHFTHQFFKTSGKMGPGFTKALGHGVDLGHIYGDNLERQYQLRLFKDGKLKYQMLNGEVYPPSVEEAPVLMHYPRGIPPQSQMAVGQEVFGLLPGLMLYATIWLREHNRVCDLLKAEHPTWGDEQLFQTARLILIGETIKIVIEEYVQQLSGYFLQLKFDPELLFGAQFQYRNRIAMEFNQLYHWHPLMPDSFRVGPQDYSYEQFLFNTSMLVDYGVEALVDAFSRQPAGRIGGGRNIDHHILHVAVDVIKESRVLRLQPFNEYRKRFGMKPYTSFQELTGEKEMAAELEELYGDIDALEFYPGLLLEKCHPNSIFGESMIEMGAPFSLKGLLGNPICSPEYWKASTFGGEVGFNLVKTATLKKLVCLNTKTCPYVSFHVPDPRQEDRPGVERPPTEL
Kind of assay: Inhibition of ovine COX-1 assessed as using arachidonic acid as substrate at 10 uM preincubated for 5 mins prior to substrate addition […] by enzyme immunoassay relative to control.

Assay [4] concerns the target T2, Prostaglandin G/H synthase 2 (Ovis aries, UniProt P79208).
T2 sequence (P79208 whole entry): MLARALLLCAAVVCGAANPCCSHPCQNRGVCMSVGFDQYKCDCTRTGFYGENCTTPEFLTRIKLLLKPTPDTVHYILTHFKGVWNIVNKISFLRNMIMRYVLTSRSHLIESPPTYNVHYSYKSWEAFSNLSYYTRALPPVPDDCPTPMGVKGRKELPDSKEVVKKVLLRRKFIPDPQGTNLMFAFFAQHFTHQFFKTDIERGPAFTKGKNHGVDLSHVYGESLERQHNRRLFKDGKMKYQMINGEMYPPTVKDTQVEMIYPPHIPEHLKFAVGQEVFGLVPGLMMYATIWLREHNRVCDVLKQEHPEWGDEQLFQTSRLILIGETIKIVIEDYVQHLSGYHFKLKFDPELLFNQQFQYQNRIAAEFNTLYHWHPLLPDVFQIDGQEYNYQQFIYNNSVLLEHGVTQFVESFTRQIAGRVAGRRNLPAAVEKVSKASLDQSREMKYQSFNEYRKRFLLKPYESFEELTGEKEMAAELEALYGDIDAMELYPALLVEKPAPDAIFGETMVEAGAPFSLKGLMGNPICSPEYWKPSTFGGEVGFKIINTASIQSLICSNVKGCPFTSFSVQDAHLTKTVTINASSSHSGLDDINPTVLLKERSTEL
Kind of assay: Inhibition of ovine COX-2 assessed as using arachidonic acid as substrate preincubated for 5 mins prior to substrate addition measured […] by enzyme immunoassay.

The target in assay [5] is T3, Prostaglandin G/H synthase 2 (Ovis aries) (UniProt P79208).
T3 sequence (whole entry): T2 sequence (P79208 whole entry)
Put plainly: Inhibition of ovine COX-2 assessed as using arachidonic acid as substrate at 10 uM preincubated for 5 mins prior to substrate addition measured after 2 hrs by enzyme immunoassay relative to control. To be noted: in the assay text read “after 2 mins” for “after 2 hrs”. Summed up:
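Ovine COX-1 or COX-2 with heme in 0.1 M Tris-HCl pH 8.0, 5 mM EDTA, 2 mM phenol; compound (0.001–100 µM final, DMSO stocks) preincubated 5 min at 37 °C, then arachidonic acid added, stopped with 1 M HCl after 2 min. PGF2α (SnCl2 reduction) quantified by competitive EIA at 412 nm; % inhibition vs controls; mean of two determinations.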

Assay [6] concerns PC-3. Kind of assay: Antiproliferative activity against human PC3 cells after 72 hrs by MTT assay. In kind it is functional, cell-based. Particulars: PC-3, 72 h. The method, boiled down:
as §1

In the next assay the test system is DU-145. Put plainly: Antiproliferative activity against human DU145 cells after 72 hrs by MTT assay. It is filed as functional, cell-based. Particulars: DU-145, 72 h. The method, boiled down:
as §1

Assay [7] addresses T3, Prostaglandin G/H synthase 2 (Ovis aries). Put plainly: Inhibition of ovine COX-2 assessed as using arachidonic acid as substrate at 10 uM preincubated for 5 mins prior to substrate addition measured after 2 mins by enzyme immunoassay relative to control.
The target in assay [8] is T4, Prostaglandin G/H synthase 1 (Ovis aries, UniProt P05979).
T4 sequence (P05979 whole entry): T1 sequence (whole entry)
Put plainly: Inhibition of ovine COX-1 assessed as using arachidonic acid as substrate preincubated for 5 mins prior to substrate addition […] by enzyme immunoassay.

Activity calls are given as the source filed them. No cut-off for these calls is given here.

By IC50 is commonly meant the point on the concentration scale where inhibition reaches its midpoint. In general, inhibition refers to how much of the control response was suppressed.

Consider `CS(=O)(=O)c1ccc(C2=C(c3ccc(F)cc3)C(=O)OC2)cc1`, for which the figures for the IC50 (in the assay on PC-3 [1]; in the assay with PC-3 [2]; in assay [4]) were more than 50 µM, more than 50 µM and 9.2 µM, respectively. Moreover, the inhibition was 28.5% in assay [3] and 66.9% in assay [5].
For `COc1cc(/C=C2\OC(=O)C(c3ccc(F)cc3)=C2c2ccc(S(C)(=O)=O)cc2)ccc1O`, the concentration for half-maximal inhibition (IC50) in the assay on PC-3 [6] was more than 50 µM; with PC-3 [1], more than 50 µM; in the assay on PC-3 [2], 10.7 µM; in [4], 17.6 µM; in the assay on DU-145, more than 50 µM. Besides, the inhibition in assay [5] worked out at 43.6%.
Regarding `COc1cc(/C=C2\OC(=O)C(c3ccc(F)cc3)=C2c2ccc(S(C)(=O)=O)cc2)cc(OC)c1OC`, the half-maximal inhibitory concentration (IC50) is more than 50 µM in the assay on PC-3 [6], more than 50 µM in the assay on PC-3 [1], 25.4 µM in the assay on PC-3 [2] and more than 50 µM with DU-145. Also, in [7], the inhibition worked out at 20.8%.
Take `CS(=O)(=O)c1ccc(C2=C(c3ccccc3Cl)C(=O)O/C2=C\c2ccc(O)cc2)cc1`: the IC50 in the assay on PC-3 [1] and with PC-3 [2] was more than 50 µM throughout. In addition, the inhibition in [7] stood at 2.27%.
For the compound `CN(C)c1ccc(/C=C2\OC(=O)C(c3ccc(F)cc3)=C2c2ccc(S(C)(=O)=O)cc2)cc1`, the IC50 was more than 50 µM in the assay on PC-3 [6], more than 50 µM with PC-3 [1], 47.2 µM in the assay on PC-3 [2] and more than 50 µM in the assay on DU-145. The inhibition entry in assay [3] and in assay [5] was “inactive” each time.
Consider `CS(=O)(=O)c1ccc(C2=C(c3ccccc3)C(=O)O/C2=C\c2ccc3c(c2)OCO3)cc1`, for which the IC50 with PC-3 [6] was more than 50 µM; with PC-3 [1], 37.2 µM; in the assay with PC-3 [2], 50.6 µM; in the assay on DU-145 it was more than 50 µM. In addition, in [7], the inhibition was 24.6%.
Turning to `COC1(C)OC(=O)C(c2ccc(F)cc2)=C1c1ccc(S(C)(=O)=O)cc1` (stereo not given), the half-maximal inhibitory concentration (IC50) in the assay on PC-3 [6] is more than 50 µM; in the assay on PC-3 [1] it was 36.4 µM; with PC-3 [2], more than 50 µM; in the assay on DU-145, more than 50 µM. In assay [7], the inhibition came to 32.4%.
For the compound `CC(C)=C1OC(=O)C(c2ccccc2Cl)=C1c1ccc(S(C)(=O)=O)cc1`, the half-inhibitory concentration (IC50) in the assay with PC-3 [6] was more than 50 µM; in the assay with PC-3 [1], 40.5 µM; in the assay on PC-3 [2], 15.4 µM; with DU-145, more than 50 µM. Moreover, the inhibition was determined as 18.6% in assay [3] and 24.1% in [7].
With `COc1ccccc1/C=C1\OC(=O)C(c2ccccc2Cl)=C1c1ccc(S(C)(=O)=O)cc1`, the IC50 in the assay on PC-3 [6] was more than 50 µM; with PC-3 [1], 25.5 µM; in the assay on PC-3 [2], 45.8 µM; in assay [4], 14.6 µM; in the assay on DU-145 it was more than 50 µM. In addition, the inhibition entry in assay [3] is “inactive”. Further, in assay [7], the inhibition is 44.2%.
For `CS(=O)(=O)c1ccc(C2=C(c3ccccc3Cl)C(=O)O/C2=C\c2cccc([N+](=O)[O-])c2)cc1`, the half-inhibitory concentration (IC50) in the assay on PC-3 [1] is more than 50 µM; in the assay on PC-3 [2], more than 50 µM; in assay [4], 7.1 µM. In addition, the inhibition in [3] came to 7.01%; in [7], 59.2%.
In the case of `CS(=O)(=O)c1ccc(C2=C(c3ccccc3Cl)C(=O)O/C2=C\c2ccccc2)cc1`, the 50% inhibitory concentration (IC50) in the assay on PC-3 [6] was more than 50 µM; with PC-3 [1], more than 50 µM; with PC-3 [2] it was 5.48 µM; in assay [4] it was 7.3 µM; with DU-145 it was more than 50 µM. The inhibition in [5] is 59.1%.
Consider `COc1ccc(/C=C2\OC(=O)C(c3ccccc3)=C2c2ccc(S(C)(=O)=O)cc2)cc1`, for which the IC50 was more than 50 µM with PC-3 [1], more than 50 µM in the assay with PC-3 [2] and 8.2 µM in assay [8]. The results for the inhibition in assay [3] and in [5] were 65.9% and 16.7%, respectively.
`COc1ccc(/C=C2\OC(=O)C(c3ccc(F)cc3)=C2c2ccc(S(C)(=O)=O)cc2)cc1`: the IC50 in the assay with PC-3 [1] and in the assay with PC-3 [2] was more than 50 µM throughout. Also, the inhibition in assay [3] was 10.2%. The inhibition entry in [5] was “inactive”.
As for `COc1ccccc1/C=C1\OC(=O)C(c2ccccc2)=C1c1ccc(S(C)(=O)=O)cc1`, the IC50 in the assay on PC-3 [1] is more than 80 µM; with PC-3 [2], more than 90 µM; in assay [8] it was 3.1 µM; in assay [4], 3 µM. In addition, the inhibition was 71% in assay [3] and 72.6% in assay [7].
In the case of `COc1ccccc1/C=C1\OC(=O)C(c2ccc(F)cc2)=C1c1ccc(S(C)(=O)=O)cc1`, the IC50 in the assay on PC-3 [6] is more than 50 µM; with PC-3 [1], 18.2 µM; in the assay with PC-3 [2] it was 25.1 µM; in [4], 13.9 µM; in the assay with DU-145 it was more than 50 µM. Further, the inhibition result in [3] is “inactive”. For the same compound, the inhibition in assay [5] came out at 45.6%.
For `COc1ccc(/C=C2\OC(=O)C(c3ccccc3Cl)=C2c2ccc(S(C)(=O)=O)cc2)cc1`, the half-inhibitory concentration (IC50) in the assay on PC-3 [1] is more than 50 µM; in the assay with PC-3 [2], more than 50 µM; in assay [8] it was 8.5 µM. In [3], the inhibition worked out at 61.2%. Moreover, in [5], the inhibition result is “inactive”.
`CS(=O)(=O)c1ccc(C2=C(c3ccccc3Cl)C(=O)O/C2=C\c2ccc(Cl)cc2)cc1`: the concentration for half-maximal inhibition (IC50) in the assay with PC-3 [1] and in the assay on PC-3 [2] was more than 50 µM in each case. Further, in assay [3], the inhibition result was “inactive”. Besides, the inhibition in [7] was 32.7%.

Source of the values: ChEMBL document CHEMBL2401696, “Stereoselective synthesis and anti-proliferative effects on prostate cancer evaluation of 5-substituted-3,4-diphenylfuran-2-ones” (Eur J Med Chem, 2013).
